# Results from paper PMC6938543 (Vaccine, 2019).
# Assays:
# [1] = system: Anti-α-PVP/MDPV polyclonal antibody; experiment: Competitive magnetic bead-based radioimmunoassay; format: binding, rat; settings: MDPV-t2 tracer; for IC50: structurally related cathinones tested at 10 μM and 100 μM only
# Method in brief: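 Sera came from male SD rats immunized sc with 100 μg bi-specific KLH conjugate plus 150 μL SAS. The competitive magnetic-bead RIA was specific for IgG binding and used tritium-labeled drug as tracer. Full inhibition curves with unlabeled drug gave IC50; one curve used a racemic homologous tritiated tracer. Analogues were tested only at 10 and 100 μM against 5 nM MDPV-t₂, scored as inhibition of tracer binding.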
# [2] = MDPV and α-PVP serum concentrations after sc challenge dose; format: in vivo, rat; settings: SAS and vaccinated rats, LC-MS/MS
# [3] = humans; cited from earlier work
# drug-specific pAb = settings: pAb from earlier separate α-PVP and MDPV vaccines; cited from earlier work
# [4] = Stability of α-PVP in extracted rat serum; format: physicochemical; settings: 4 °C
# male SD rats = format: in vivo, rat; settings: SAS control rats; sc
# Method in brief: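 Thirteen weeks after initial sc immunization (SAS alone or vaccine plus SAS), male SD rats (n=5–6/group) were habituated 60 min in litter-lined open-field chambers. They then got sc saline or drug at 0.3–5.6 mg/kg in ascending doses, 2–3 days apart, with each drug in a separate study. Video tracking ran 6 h; horizontal distance was summed per rat and reported as mean ± SD.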
molecule,measurement,setting,value
"CNC(C)Cc1ccc2c(c1)OCO2 (racemic) [MDMA, (±)-3,4-methylenedioxymethamphetamine]",inhibition of MDPV-t2 binding,[1]; 100 μM ligand,≤ 50%
"CCC(C(=O)c1ccc2c(c1)OCO2)N1CCCC1 (stereo not drawn) [3,4-Methylenedioxy-α-pyrrolidinobutiophenone]",inhibition of MDPV-t2 binding,[1]; 100 μM ligand,50%
same,IC50,[1],100 µM
"CC(C(=O)c1ccc2c(c1)OCO2)N1CCCC1 (stereo not drawn) [3,4-Methylenedioxy-α-pyrrolidinopropiophenone]",IC50,[1],> 100 µM
C[C@H](N)C(=O)c1ccccc1 [(S)-Cathinone],IC50,[1],> 100 µM
"CCCC(C(=O)c1ccc2c(c1)OCO2)N1CCCC1 (stereo not shown) [MDPV, 3,4-Methylenedioxypyrovalerone]",serum concentration 24 h after drug administration,[2],below the lower limit of quantitation
same,blood concentrations associated with recreational use,[3],10 to 50 ng/mL
same,blood concentrations at intoxication and overdose,[3],50 to 300 ng/mL
same,pAb affinities constants,drug-specific pAb,micromolar range
CNC(C)C(=O)c1ccc(C)cc1 (stereo not shown) [Mephedrone],IC50,[1],> 100 µM
CNC(C)C(=O)c1ccc2c(c1)OCO2 (stereo not shown) [Methylone],IC50,[1],> 100 µM
CCCC(NC)C(=O)c1ccccc1 (stereo not shown) [Pentedrone],IC50,[1],> 100 µM
CCCC(NC)C(=O)c1ccc2c(c1)OCO2 (stereo not shown) [Pentylone],IC50,[1],> 100 µM
CCCC(C(=O)c1ccc(C)cc1)N1CCCC1 (stereo not shown) [Pyrovalerone],inhibition of MDPV-t2 binding,[1]; 10 μM ligand,68%
COC(=O)[C@H]1[C@@H](OC(=O)c2ccccc2)C[C@@H]2CC[C@H]1N2C [cocaine],inhibition of MDPV-t2 binding,[1]; 100 μM ligand,≤ 50%
NCCc1ccc(O)c(O)c1 [dopamine],inhibition of MDPV-t2 binding,[1]; 100 μM ligand,≤ 50%
CNC[C@H](O)c1ccc(O)c(O)c1 [epinephrine],inhibition of MDPV-t2 binding,[1]; 100 μM ligand,≤ 50%
CN[C@@H](C)Cc1ccccc1 [methamphetamine],inhibition of MDPV-t2 binding,[1]; 100 μM ligand,≤ 50%
NC[C@H](O)c1ccc(O)c(O)c1 [norepinephrine],inhibition of MDPV-t2 binding,[1]; 100 μM ligand,≤ 50%
c1ccc(C2(N3CCCCC3)CCCCC2)cc1 [phencyclidine],inhibition of MDPV-t2 binding,[1]; 100 μM ligand,≤ 50%
CN[C@@H](C)[C@@H](O)c1ccccc1 [pseudoephedrine],inhibition of MDPV-t2 binding,[1]; 100 μM ligand,≤ 50%
NCCc1c[nH]c2ccc(O)cc12 [serotonin],inhibition of MDPV-t2 binding,[1]; 100 μM ligand,≤ 50%
NCCc1ccc(O)cc1 [tyramine],inhibition of MDPV-t2 binding,[1]; 100 μM ligand,≤ 50%
"CCCC(C(=O)c1ccccc1)N1CCCC1 (stereo not drawn) [α-PVP, α-pyrrolidinovalerophenone]",stability in extracted serum,[4],at least 59 h
same,dose of peak effect on horizontal movement,male SD rats,1.0 mg/kg
same,serum concentration 24 h after drug administration,[2],below the lower limit of quantitation
same,pAb affinities constants,drug-specific pAb,micromolar range
(S)-Methcathinone,IC50,[1],> 100 µM
